The subject of assay [1] is A549. The assay is described as follows: Cytotoxicity against human A549 cells after 2 days. Type of assay: functional, cell-based. The note with it: A549, 48 h. A digest of the protocol: (§1)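 Growth inhibition under continuous exposure for 2 days. Stock solutions were made in DMSO and kept at -70 °C, then diluted into culture medium to a final DMSO of ≤1% (v/v). EC50 was taken as the concentration giving 50% growth inhibition.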

Assay [2] deals with MCF7. The assay is described as follows: Cytotoxicity against human MCF7 cells after 2 days. The conditions noted are these: MCF7, 48 h. Format: functional, cell-based. An outline of the steps:
as §1

For orientation: EC50 means the concentration at which the effect is half-maximal. Low values mean higher potency in that assay, high ones lower potency in that assay.

In brackets after ≈: the same amount, converted by molar mass. A value given as a limit tells only on which side of the number the result lay.

In the case of `C[C@H]1CC[C@@]2(OC1)O[C@H]1C[C@H]3[C@@H]4CC[C@@H]5C[C@@H](O[C@@H]6O[C@H](CO)[C@@H](O[C@@H]7O[C@@H](C)[C@H](O)[C@@H](O)[C@H]7O)[C@H](O)[C@H]6O[C@H]6OC[C@H](O)[C@@H](O)[C@@H]6O)CC[C@]5(C)[C@H]4CC[C@]3(C)[C@H]1[C@@H]2C`, the concentration for a half-maximal effect (EC50) in assay [1] is 2.3 µg/mL (≈ 2.68 µM); in assay [2], 3 µg/mL (≈ 3.5 µM).
As for `C[C@H]1CC[C@@]2(OC1)O[C@H]1C[C@H]3[C@@H]4CC[C@@H]5C[C@@H](O[C@@H]6O[C@H](CO)[C@@H](O[C@@H]7OC[C@@H](O)[C@H](O)[C@H]7O)[C@H](O)[C@H]6O)CC[C@]5(C)[C@H]4CC[C@]3(C)[C@H]1[C@@H]2C` [ASPAFILIOSIDE A], the EC50 was 9.4 µg/mL (≈ 13.2 µM) in assay [1] and above 20 µg/mL in assay [2].
For `COc1cc([C@@H]2c3cc4c(cc3[C@@H](O[C@@H]3O[C@@H]5CO[C@@H](C)O[C@H]5[C@H](O)[C@H]3O)[C@H]3COC(=O)[C@H]23)OCO4)cc(OC)c1O` [ETOPOSIDE] the same measures were 0.8 µg/mL (≈ 1.36 µM) and 2.8 µg/mL (≈ 4.76 µM).
For `C[C@@H]1CC[C@@]2(OC1)O[C@H]1C[C@H]3[C@@H]4CC[C@H]5C[C@@H](O[C@@H]6O[C@H](CO[C@@H]7OC[C@H](O)[C@H](O)[C@H]7O)[C@@H](O[C@@H]7OC[C@@H](O)[C@H](O)[C@H]7O)[C@H](O)[C@H]6O)CC[C@]5(C)[C@H]4CC(=O)[C@]3(C)[C@H]1[C@@H]2C` [FILIASPAROSIDE A] the same measures were 13.3 µg/mL (≈ 15.5 µM) and 11.2 µg/mL (≈ 13.1 µM).
Regarding `C[C@@H]1CC[C@@]2(OC1)O[C@H]1C[C@H]3[C@@H]4CC[C@H]5C[C@@H](O[C@@H]6O[C@H](CO[C@@H]7OC[C@H](O)[C@H](O)[C@H]7O)[C@@H](O)[C@H](O)[C@H]6O)CC[C@]5(C)[C@H]4CC(=O)[C@]3(C)[C@H]1[C@@H]2C` [FILIASPAROSIDE B], the EC50 in assay [1] was determined as 16.4 µg/mL (≈ 22.6 µM); in assay [2], 16.8 µg/mL (≈ 23.2 µM).
In the same order, the values of `C[C@H]1CC[C@@]2(OC1)O[C@H]1C[C@H]3[C@@H]4CC[C@@H]5C[C@@H](O[C@@H]6O[C@H](CO[C@@H]7OC[C@H](O)[C@H](O)[C@H]7O)[C@@H](O)[C@H](O)[C@H]6O)CC[C@]5(C)[C@H]4CC[C@]3(C)[C@H]1[C@@H]2C` [FILIASPAROSIDE D] are 2.4 µg/mL (≈ 3.38 µM) and 10.3 µg/mL (≈ 14.5 µM).

The record behind these values is ChEMBL document CHEMBL1141248, “Filiasparosides A-D, cytotoxic steroidal saponins from the roots of Asparagus filicinus” (J Nat Prod, 2007).
